In ChEMBL document CHEMBL1821679, “Targeting the heat shock protein 90 dimer with dimeric inhibitors” (J Med Chem, 2011) one finds IC50 and inhibition data, which are given here for 8 molecules.

Active and inactive are the calls of the source. The rule behind the calls is not given here.

Assay [1] deals with SK-BR-3. Nature of the assay: Antiproliferative activity against human SKBR3 cells after 72 hrs by MTS/PMS assay. It is filed as functional, cell-based. The note with it: SK-BR-3, 72 h. Summed up:
(§1)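 Cells grown in medium with non-essential amino acids, 2 mM L-glutamine, streptomycin, penicillin and 10% FBS at 37 °C, 5% CO2; seeded 2000/well, attached overnight. Test agent added over a concentration range in DMSO (1% final), 72 h exposure. Viable cells counted by MTS/PMS read-out against 1% DMSO wells as 100% proliferation. IC50 taken as mean ± SD of at least two separate experiments, each in triplicate.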

Assay [2] has as its system MCF7. Nature of the assay: Antiproliferative activity against human MCF7 cells after 72 hrs by MTS/PMS assay. It is filed as functional, cell-based. The note with it: MCF7, 72 h. In a few lines: as §1
Assay [3] is described as follows: Antiproliferative activity against human PC3MM2 cells after 72 hrs by MTS/PMS assay. Particulars: PC3MM2, 72 h. It is filed as functional, cell-based. Summed up:
as §1

The subject of assay [4] is A549. Nature of the assay: Antiproliferative activity against human A549 cells after 72 hrs by MTS/PMS assay. It counts as functional, cell-based. The note with it: A549, 72 h. In a few lines:
as §1

Assay [5] deals with HT-29. Nature of the assay: Antiproliferative activity against human HT-29 cells after 72 hrs by MTS/PMS assay. It counts as functional, cell-based. The note with it: HT-29, 72 h. Summed up: as §1
Assay [6] addresses T1, Heat shock protein HSP90 (Homo sapiens) (UniProt P07900+P08238). Nature of the assay: Inhibition of Hsp90 in human MCF7 cells assessed as induction of Her2 degradation at 5 fold IC50 after 24 hrs by Western blot method. It counts as cell-based. Summed up:
(§2)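 MCF-7 cells treated 24 h with compound in DMSO (1% final); geldanamycin 500 nM served as positive control and DMSO as vehicle control. Cells harvested in cold PBS and lysed 1 h on ice in RIPA with 1 mM PMSF, 2 mM orthovanadate and protease inhibitors. Lysates clarified 14,000g, 15 min, 4 °C. Protein (20 µg, BCA) resolved under reducing conditions and blotted on PVDF for Her2, Raf and Akt, with actin as loading control. Detection by HRP secondary antibody and chemiluminescence.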
For orientation: In western blotting, separated proteins are transferred to a membrane and probed.

Assay [7] addresses T1, Heat shock protein HSP90 (Homo sapiens). Kind of assay: Inhibition of Hsp90 in human MCF7 cells assessed as induction of Her2 degradation at 0.5 fold IC50 after 24 hrs by Western blot method. It counts as cell-based. Summed up: as §2
Assay [8] shares this target. Kind of assay: Inhibition of Hsp90 in human MCF7 cells assessed as induction of Raf degradation at 5 fold IC50 after 24 hrs by Western blot method. It counts as cell-based. Summed up: as §2
The target is the same in assay [9]. Kind of assay: Inhibition of Hsp90 in human MCF7 cells assessed as induction of Raf degradation at 0.5 fold IC50 after 24 hrs by Western blot method. It is filed as cell-based. Summed up: as §2
Assay [10] has the same target. Kind of assay: Inhibition of Hsp90 in human MCF7 cells assessed as induction of Akt degradation at 5 fold IC50 after 24 hrs by Western blot method. It is filed as cell-based. Summed up: as §2
For assay [11] the target is unchanged. Kind of assay: Inhibition of Hsp90 in human MCF7 cells assessed as induction of Akt degradation at 0.5 fold IC50 after 24 hrs by Western blot method. It counts as cell-based. Summed up:
as §2

By IC50 is commonly meant the concentration that gives 50% inhibition. Higher therefore signals lower potency. Regarding `Cc1c(OCCCN(C)C)ccc2cc(NC(=O)C/C=C/CC(=O)Nc3cc4ccc(OCCCN(C)C)c(C)c4oc3=O)c(=O)oc12`, the IC50 was 460 nM in assay [1]; 840 nM in assay [2]; 15200 nM in assay [3]; 19400 nM in assay [4]; 12200 nM in assay [5]. Also, the inhibition result in assay [6], in [7], in assay [8], in assay [9], in [10] and in assay [11] was “inactive” in each case.

`Cc1c(OC2CCN(C)CC2)ccc2cc(NC(=O)CCCCCCC(=O)Nc3cc4ccc(OC5CCN(C)CC5)c(C)c4oc3=O)c(=O)oc12`: the IC50 in assay [1] came out at 1190 nM; in [2] it was 2820 nM; in assay [3], 13800 nM; in [4], 30400 nM; in assay [5] it was 26300 nM.

With `COc1ccc(C(=O)Nc2cc3ccc(O[C@@H]4OC(C)(C)[C@H](OC)[C@@H](O)[C@H]4O)c(C)c3oc2=O)cc1-c1cc(C(=O)Nc2cc3ccc(O[C@@H]4OC(C)(C)[C@H](OC)[C@@H](O)[C@H]4O)c(C)c3oc2=O)ccc1OC`, the IC50 in assay [1] was 1160 nM; in assay [2], 760 nM; in assay [3], 36700 nM; in assay [4], 35400 nM; in [5], 36500 nM. The inhibition result in assay [6], in assay [7], in [8], in assay [9], in assay [10] and in assay [11] was “Active” in each case.

With `Cc1c(OC2CCN(C)CC2)ccc2cc(NC(=O)CCC/C=C/CCCC(=O)Nc3cc4ccc(OC5CCN(C)CC5)c(C)c4oc3=O)c(=O)oc12`, the IC50 was found to be 890 nM in [1]; 630 nM in [2]; 440 nM in [3]; 220 nM in assay [4]; 240 nM in assay [5]. Besides, the inhibition result in assay [6] and in assay [7] was “inactive” throughout. In addition, the inhibition result in assay [8], in assay [9], in [10] and in assay [11] was “Active” each time.

For `COc1ccc(C(=O)Nc2cc3ccc(O[C@@H]4OC(C)(C)[C@H](OC)[C@@H](O)[C@H]4O)c(OC)c3oc2=O)cc1-c1cc(C(=O)Nc2cc3ccc(O[C@@H]4OC(C)(C)[C@H](OC)[C@@H](O)[C@H]4O)c(OC)c3oc2=O)ccc1OC`, the IC50 in assay [1] came out at 910 nM; in [2], 880 nM; in assay [3], 270 nM; in assay [4] it was 210 nM; in assay [5], 270 nM. In addition, the inhibition result in assay [6], in [7], in [8], in assay [9], in [10] and in [11] was “Active” throughout.

Consider `Cc1c(OC2CCN(C)CC2)ccc2cc(NC(=O)CC/C=C/CCC(=O)Nc3cc4ccc(OC5CCN(C)CC5)c(C)c4oc3=O)c(=O)oc12`, for which the IC50 came to 150 nM in [1]; 270 nM in assay [2]; 4190 nM in assay [3]; 5540 nM in assay [4]; 50 nM in [5]. For the same molecule, the inhibition entry in assay [6], in [7], in [8], in assay [9], in [10] and in assay [11] was “Active” throughout.

As for `Cc1c(OC2CCN(C)CC2)ccc2cc(NC(=O)CCCCCCCCC(=O)Nc3cc4ccc(OC5CCN(C)CC5)c(C)c4oc3=O)c(=O)oc12`, the IC50 came to 2840 nM in [1]; 3680 nM in assay [2]; 10200 nM in [3]; 13200 nM in [4]; 3900 nM in assay [5].

Consider `Cc1c(OC2CCN(C)CC2)ccc2cc(NC(=O)C/C=C/CC(=O)Nc3cc4ccc(OC5CCN(C)CC5)c(C)c4oc3=O)c(=O)oc12`, for which the IC50 in assay [1] turned out to be 180 nM; in [2] it was 290 nM; in assay [3] it was 7510 nM; in [4], 21500 nM; in assay [5], 7100 nM. In addition, the inhibition result in [6], in assay [7], in [8], in assay [9], in [10] and in assay [11] was “Active” in each case.
